This is an account of results in the array DNA melting data of Ke et al. (doi:10.1101/2024.01.08.574731).

Series [1] is described as follows: melting temperature; fluorescence melt of hairpins on a sequencing array, two-state fit, raised by 9.35 °C to match UV melts. The following applies: sodium 0.088 M. A digest of the protocol:
(§1)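 To match UV melts, fitted temperatures were raised by 9.35 °C. These fits were bootstrapped two-state models that gave melting temperature and folding enthalpy, combined by inverse variance over four replicates. The input was normalised Cy3 fluorescence of library hairpins with annealed Cy3 and quencher oligos on a sequenced MiSeq flow cell, imaged in 50 mM Na-HEPES pH 8.0, 25 mM NaCl in 2.5 °C steps up to 60 °C.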

A short description of series [2]: folding enthalpy; higher = less favourable; fluorescence melt of hairpins on a sequencing array, two-state fit. The following applies: sodium 0.088 M. A digest of the protocol: as §1

GGAAGCGAAAGCTCCTCC ((((((....)))..))): the Tm in series [1] was determined as 51.3 °C. The folding enthalpy in series [2] was -16.8 kcal/mol.
The corresponding values for GGAAGCGAAAGCTCTCC ((((((....))).))) are 43.5 °C and -16.2 kcal/mol.
The corresponding values for GGAAGCGAAAGCTGTTCC ((((((....)))..))) are 36.5 °C and -12.1 kcal/mol.
In the same order, the values of GGAAGCGAAAGCTTGTCC ((((((....)))..))) are 35.8 °C and -10.3 kcal/mol.
For GGAAGCGCGAAAGCGTCC (((..(((....)))))), the Tm in series [1] turned out to be 37.3 °C. In addition, the folding enthalpy in series [2] was -9.67 kcal/mol.
For GGAAGCGGAAACGCCTCC (((.(((....))).))), in series [1], the Tm was 45.6 °C. Moreover, the folding enthalpy in series [2] was -20 kcal/mol.
In the same order, the values of GGAAGGCCGAAAGGCTCC (((..(((....)))))) are 34.6 °C and -11.9 kcal/mol.
For the sequence GGAAGGGGAAACCCCTCC (((.(((....))).))), the Tm in series [1] is 45 °C. Moreover, in series [2], the folding enthalpy was -21.1 kcal/mol.
GGAAGGGGAAACCCTCCC ((.((((....)))).)): in series [1], the Tm was 41.1 °C. In addition, the folding enthalpy in series [2] was -21 kcal/mol.
In the case of GGAAGGGGAAACCCTTCC (((((((....))))))), in series [1], the Tm came out at 64.4 °C. Moreover, the folding enthalpy in series [2] is -35.1 kcal/mol.
In the same order, the values of GGAAGGGGAAACCTTTCC ((((.((....)).)))) are 43.3 °C and -23.4 kcal/mol.
For the sequence GGAAGTGGAAACGCTTCC (((((.(....).))))), the Tm in series [1] was determined as 50.8 °C. In addition, the folding enthalpy in series [2] was -41.7 kcal/mol.
The corresponding values for GGAATCCGAAAGGAATCC (((.(((....))).))) are 48.7 °C and -31.2 kcal/mol.
In the same order, the values of GGAATCCGAAAGGAGTCC (((.(((....))).))) are 55.8 °C and -42.5 kcal/mol.
The corresponding values for GGAATCGAAAGATCCTCC ((((((....)))..))) are 42.7 °C and -21.4 kcal/mol.
As to GGAATCGGAAACGGTTTC (.((.((....)).)).), in series [1], the Tm worked out at 32.4 °C. For the same sequence, the folding enthalpy in series [2] was -26.3 kcal/mol.
For the sequence GGAATGCGAAAGCACTCC (((.(((....))).))), in series [1], the Tm is 48.3 °C. The folding enthalpy in series [2] was -23.6 kcal/mol.
In the same order, the values of GGAATGGAAACATTCC ((((((....)))))) are 53.1 °C and -44.9 kcal/mol.
Consider GGAATGGGAAACCATTTC (.(((((....))))).), for which the Tm in series [1] worked out at 42.2 °C. For the same sequence, in series [2], the folding enthalpy is -34.4 kcal/mol.
In the same order, the values of GGAATTGGAAACGATTCC (((((.(....).))))) are 45.6 °C and -34.4 kcal/mol.
On to GGACAAGGAAACCTGTCC (((((.(....).))))), for which the Tm in series [1] was 47.2 °C. Moreover, in series [2], the folding enthalpy is -31.4 kcal/mol.
For GGACACCGAAAGGTCTCC (((.(((....))).))), in series [1], the Tm was 40 °C. Further, in series [2], the folding enthalpy was -23.8 kcal/mol.
The corresponding values for GGACACCGAAAGGTTCC (((.(((....)))))) are 48.6 °C and -25.6 kcal/mol.
Consider GGACACGAAAGTGAATCC ((((((....)))..))), for which the Tm in series [1] came out at 32.9 °C. Moreover, the folding enthalpy in series [2] is -15.9 kcal/mol.
As to GGACACGAAAGTGGGTCC ((((((....)))..))), the Tm in series [1] stood at 48.7 °C. Moreover, in series [2], the folding enthalpy was -19.9 kcal/mol.
As to GGACACGGAAACATGTCC (((((.(....).))))), the Tm in series [1] turned out to be 44 °C. In series [2], the folding enthalpy was -33 kcal/mol.
In the same order, the values of GGACACGGAAACGTGCCC ((.((((....)))).)) are 54.5 °C and -27.9 kcal/mol.
For GGACAGCGAAAGCTCTCC (((.(((....))).))), the Tm in series [1] was determined as 38.4 °C. Also, the folding enthalpy in series [2] is -18.3 kcal/mol.
For the sequence GGACAGGGAAACCTGCCC ((.((((....)))).)), in series [1], the Tm was 48.2 °C. In addition, the folding enthalpy in series [2] is -22.3 kcal/mol.
In the same order, the values of GGACATGAAAATGTCC ((((((....)))))) are 61.7 °C and -34.7 kcal/mol.
The corresponding values for GGACATGGAAACATGCCC ((.((((....)))).)) are 47.4 °C and -23.4 kcal/mol.
For the sequence GGACCACCGAAAGGTTCC (((..(((....)))))), the Tm in series [1] came to 29.6 °C. For the same sequence, in series [2], the folding enthalpy was -11.2 kcal/mol.
As to GGACCAGCGAAAGCTTCC (((..(((....)))))), the Tm in series [1] came to 25.2 °C. Moreover, the folding enthalpy in series [2] is -10.3 kcal/mol.
In the same order, the values of GGACCAGGAAACTGATCC (((.(((....))).))) are 40.3 °C and -34.2 kcal/mol.
Turning to GGACCCACGAAAGTGTCC (((..(((....)))))), in series [1], the Tm amounted to 36.4 °C. The folding enthalpy in series [2] was -14.4 kcal/mol.
For GGACCCCGAAAGGGATCC (((.(((....))).))), in series [1], the Tm is 55.3 °C. The folding enthalpy in series [2] was -26.9 kcal/mol.
